Test results reported in publication PMC3600638 (Biomaterials, 2013).
Counter-ions that a name gives are not always drawn.

Tests used:
Pharmacokinetic profile = format: in vivo, nude mice; settings: IV bolus, H460 xenograft model
Procedure, shortened: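 Nanoparticles co-loaded with trace ³H-CTP as a marker of entrapped drug, given as an IV bolus to nude mice bearing H460 tumors. 30 μL blood drawn from the orbital venous plexus at 20 min, 1, 2, 4, 8 and 24 h, bleached with 30% H₂O₂ and counted by liquid scintillation. %ID in blood calculated with the initial value set at 100%; PK parameters from a non-compartmental fit.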

H460 xenografts [1] = assay: Western blot of tumor lysates; format: in vivo, nude mice; settings: 3 daily IV injections
Procedure, shortened: (§1)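 Tumors from xenograft-bearing nude mice harvested 24 h after three daily IV injections; RIPA lysates prepared. 40 μg protein per lane on 4–12% SDS-PAGE, transferred to PVDF, blocked 1 h in 5% milk. Mouse monoclonal PARP-1 and rabbit polyclonal cyclin D1 antibodies (1:500) overnight at 4°C. β-actin (1:4000) as loading control; secondaries 1:4000 for 1 h; ECL detection.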

BxPC-3 xenografts [2] = assay: In vivo caspase-3/7 activation in tumors; set-up: species or system nude mice; settings: 3 daily IV injections, 7.5 μmol/Kg, 24 h after last injection
Procedure, shortened: (§2)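 Female nude mice, 6–8 weeks old, with s.c. right-flank xenografts (5×10⁶ cells in PBS), n=3. Three daily IV doses of 7.5 μmol/Kg; tumors taken 24 h after the last dose. Tissue homogenised and sonicated in RIPA with protease inhibitors, spun 14,000 rpm for 10 min at 4°C. 40 μg protein (BCA) assayed with a caspase-3/7 kit.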

BxPC-3 xenografts [3] = assay: Western blot of tumor lysates; format: in vivo, nude mice; settings: 3 daily IV injections
Procedure, shortened: as §1

[4] = tested on: BxPC-3 subcutaneous tumors; assay: Tumor growth inhibition study; format: in vivo, nude mice; settings: BxPC-3 xenograft, 4 IV injections every other day, 7.5 μmol/Kg
Procedure, shortened: (§3)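 Female nude mice, 6–8 weeks old, inoculated s.c. with 5×10⁶ cells. Dosing began day 12 at 150–200 mm³ tumor volume, mice randomised into 6 groups (n=5). IV injections every other day ×4 at 7.5 μmol/Kg. Calipers every other day, V = 0.5×W²×L; body weight recorded every other day; mice euthanised when a tumor reached 20 mm.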

H460 subcutaneous tumors = assay: Tumor growth inhibition study; format: in vivo, nude mice; settings: H460 xenograft, 4 IV injections every other day, 7.5 μmol/Kg
Procedure, shortened: as §3

H460 cells [5] = assay: In vitro caspase-3/7 activation; format: cell-based, human; settings: 1.8 μM, 48 h
Procedure, shortened: (§4)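 H460 or BxPC-3 cells grown in RPMI-1640 with 10% FBS at 37°C and 5% CO₂. 2×10⁵ cells per well in 6-well plates, exposed to 1.8 μM test compound for 48 h. Lysed in RIPA buffer with protease inhibitors, protein measured by BCA, and 40 μg protein assayed with a commercial caspase-3/7 activity kit.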

H460 xenografts [6] = assay: In vivo caspase-3/7 activation in tumors; set-up: species or system nude mice; settings: 3 daily IV injections, 7.5 μmol/Kg, 24 h after last injection
Procedure, shortened: as §2

BxPC-3 cells [7] = assay: In vitro cell viability; format: cell-based, human; settings: 48 h, MTT
Procedure, shortened: (§5)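 Cells seeded at 1×10⁴ per well in 96-well plates. A range of test compound concentrations was added at 30% confluence, then 48 h at 37°C. MTT at 0.5 mg/mL final for 4 h at 37°C, formazan dissolved in DMSO, A570 read. Viability expressed as % of untreated cells; IC50 derived; mean ± S.D., n=3.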

H460 cells [8] = assay: In vitro cell viability; format: cell-based, human; settings: 48 h, MTT
Procedure, shortened: as §5

BxPC-3 cells [9] = assay: In vitro caspase-3/7 activation; format: cell-based, human; settings: 1.8 μM, 48 h
Procedure, shortened: as §4

H460 cells [10] = assay: In vitro cellular uptake of NBD-labeled LCPs; format: cell-based, human; settings: pre-incubation with 50 μM haloperidol for 1 h

Compound	AUMC (Pharmacokinetic profile)	cleaved PARP in tumors (H460 xenografts [1])	caspase-3/7 activity in tumors (BxPC-3 xenografts [2])	cleaved PARP in tumors (BxPC-3 xenografts [3])	tumor growth inhibition [4]	tumor growth inhibition (H460 subcutaneous tumors)	in vitro caspase-3/7 activity (H460 cells [5])	caspase-3/7 activity in tumors (H460 xenografts [6])	cell viability (BxPC-3 cells [7])	cell viability (H460 cells [8])	in vitro caspase-3/7 activity (BxPC-3 cells [9])	effect on cellular uptake of AA-modified LCP (H460 cells [10])
Nc1ccn([C@@H]2O[C@H](COP(=O)(O)OP(=O)(O)OP(=O)(O)O)[C@@H](O)C2(F)F)c(=O)n1 [GTP, Gemcitabine triphosphate tris(triethylammonium) salt]	25.34 h^2·%	did not induce PARP elevation	did not elicit caspase activity in vivo	did not induce PARP elevation	limited therapeutic effects	limited therapeutic effects	significantly higher than the control	did not elicit caspase activity in vivo	decreased the cell viability	decreased the cell viability	significantly higher than the control	–
Nc1ccn([C@@H]2O[C@H](CO)[C@@H](O)C2(F)F)c(=O)n1 [Gem, 2′, 2′-difluoro 2′-deoxycytidine]	–	did not induce PARP elevation	did not elicit caspase activity in vivo	did not induce PARP elevation	limited therapeutic effects	limited therapeutic effects	significantly higher than the control	did not elicit caspase activity in vivo	decreased the cell viability	decreased the cell viability	significantly higher than the control	–
O=C(CCCN1CCC(O)(c2ccc(Cl)cc2)CC1)c1ccc(F)cc1 [haloperidol]	–	–	–	–	–	–	–	–	–	–	–	significantly reduced the cellular uptake of AA-modified LCP
